# Experimental data gathered from unrelated publications.
# Lines come from different studies, so protocols differ.
# Target: Insulin-like growth factor 1 receptor (IGF1R, Homo sapiens, UniProt P08069)
SMILES,test,setting,remaining binding [%]
O=C(NCC1CCOCC1)c1n[nH]cc1NC(=O)c1c(F)cccc1F,"binding, competition with immobilised ligand",1 µM,96
CN1CCN(c2cnc3c(C4CCN(C(=O)c5ccc(OC(F)(F)F)cc5N)CC4)ncnc3c2)CC1,"cell-free assay, competition with immobilised ligand",1 µM,100
C[C@@H](c1ccc(-n2cnc3c(N)ncnc32)cc1)N1CCc2nn(C)c(Cc3ccccc3)c2C1=O,"binding, competition with immobilised ligand",0.1 µM,38
CNC(=O)[C@@H]1CC[C@@H](n2c(-c3ccc4cnccc4c3)nc3ccc(C(=O)NCc4cccc(C(N)=O)c4)cc32)C1,"binding, competition with immobilised ligand",1 µM,100
CCN1CCN(Cc2ccc(C(=O)Nc3ccc(C)c(Oc4ccc5c(c4)CC(=O)N5)c3)cc2C(F)(F)F)CC1,"binding, competition with immobilised ligand",1 µM,100
F[C@@H]1CCN(c2nccc(-c3cnn4ncccc34)n2)C1,binding,1 µM,89
CO[C@@H](C)c1c(Nc2ccc([C@H](N(C)C(=O)C3CCS(=O)(=O)CC3)C(F)(F)F)cc2)cnc2cc(Cl)nn12,"cell-free assay, competition with immobilised ligand",1 µM,100
O=C(c1ccc(Nc2ncc(Cl)c(-c3cc4ccccc4s3)n2)cc1)N1CCC(N2CCCC2)CC1,"binding, competition with immobilised ligand",1 µM,40
N[C@H]1CCN(c2nccc(-c3cnn4ncccc34)n2)C1,binding,1 µM,81
O=C(c1ccc(Nc2nccc(-c3cc4ccccc4s3)n2)cc1)N1CCC(N2CCCC2)CC1,"binding, competition with immobilised ligand",1 µM,100
CC(C)CC(=O)N1CCc2nc(-c3ccc(Br)cc3)nc(N(C)Cc3ccccc3)c2C1,"cell-free assay, competition with immobilised ligand",0.1 µM,83
C[C@H]1CCN(c2nccc(-c3cnn4ncccc34)n2)C1,binding,1 µM,90
C[C@@H]1CN(c2ccc3ncc(-c4ccc5[nH]nc(C6CC6)c5c4)n3n2)C[C@H](C)O1,"binding, competition with immobilised ligand",50 nM,99
O=C(c1ccc(Nc2ncc(Cl)c(-c3ccc(Cl)s3)n2)cc1)N1CCC(N2CCCC2)CC1,"binding, competition with immobilised ligand",1 µM,19
CN(C)c1ncc(F)c(-c2cnn3ncccc23)n1,binding,1 µM,100
Cc1cc(NC(=O)c2cccc(S(F)(F)(F)(F)F)c2)cc(-n2ccn3nc(-c4cccnc4)cc23)c1,"cell-free assay, competition with immobilised ligand",1 µM,100
CN(C)c1nccc(-c2cnn3ncccc23)n1,binding,1 µM,100
Cn1nc(C(=O)NCc2ccc(C(=O)O)cc2)cc1-c1ccc2[nH]ccc2c1,"cell-free assay, competition with immobilised ligand",0.1 µM,91
CN(c1nccc(-c2cnn3ncccc23)n1)C1CC1,binding,1 µM,93
COc1ccc2c(c1)O[C@@H](c1ccc(OC)c(OC)c1)C[C@H]2NC(=O)C1(c2ccc3c(c2)OC(F)(F)O3)CC1,"cell-free assay, competition with immobilised ligand",1 µM,90
C=CC(=O)N1CCC(C(=O)NCC(=O)N2CCN(c3nc(-c4cnc(N)nc4C(F)F)nc(N4CCOCC4)n3)CC2)CC1,"binding, competition with immobilised ligand",1 µM,100
Cc1nc(C2CCN(C(=O)c3ccc(OC(F)(F)F)cc3N)CC2)c2ncc(N3CCN(C)CC3)cc2n1,"cell-free assay, competition with immobilised ligand",1 µM,91
Nc1ncc2c(n1)-c1c([nH]c3ccc(C#CC4CC4)cc13)CCCC2,"binding, competition with immobilised ligand",1 µM,100
N#Cc1ccccc1CSc1nnc2c(n1)[nH]c1ccccc12,"binding, competition with immobilised ligand",10 µM,91
O=C(O)c1cc(-c2ccc(C3CCNCC3)cc2)c2ccc(-c3ccc(C(F)(F)F)cc3)cc2c1,"cell-free assay, competition with immobilised ligand",1 µM,95
